Source: PubChem BioAssay
STK33 kinase inh: inhibitors of purified STK33 kinase, primary screen, biochemical, ADP-Glo luminescence, homogeneous, cell-free; Serine/threonine-protein kinase 33 (Homo sapiens), Q9BYT3; MBP phosphorylation; inhibition, % at 10 µM; 0.073% of 320,000 active; AID 2661, 2010;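 active = inhibition at or above 25%, using the most active replicate where run in duplicate; inactive = inhibition below 25%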
GSK3beta inhib: human GSK3beta kinase inhibitors, primary screen, biochemical, cell-free homogeneous, HTS. GST-GSK3beta kinase, ADP-Glo luminescence, 60 min; active compounds read low. activity score (negative = inhibition), % at 10 µM. 0.038% of 300,000 active;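 active = more than half of replicate wells score below -50%, meaning over 50% inhibition versus plate controls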;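 note: 0% = median DMSO wells and -100% = median GW8510 positive control wells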
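Assay system: GST-fused GSK3beta enzyme, cell-free / Medium: Tris pH 7.5 buffer with MgCl2, DTT, BSA, heparin / Also added: peptide substrate plus 25 µM ATP (final) / Compound: 10 µM single point / Timing: kinase reaction with compound 60 min at room temperature / Detection: ADP-Glo luminescence / Benchmarks: DMSO neutral wells and GW8510 at 20 µM as positive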
Arr AP2 block: inhibitors of beta-arrestin/AP2 binding, primary screen, biochemical, GPCR trafficking, flow cytometry | beta-arrestin 1 C-terminal peptide binding to AP2 beta2-adaptin appendage (human) | FITC-arrestin peptide / GST-AP2 beads; AP2 beta2 appendage carries R879A mutation | inhibition, % at 10 µM | 0.31% of 340,000 active | AID 504490, 2011;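 active = inhibition above a set limit, near 3 SD of compounds lacking own fluorescence, cut at about 54% in these data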;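 note: plate controls were DMSO wells for no effect and 5 µM unlabelled arrestin peptide for full effect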
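test system = AP2 appendage R879A on GSH beads | buffer or medium = PBS plus Tween 20 (0.05%) and BSA (0.1%) | incubation = 12 min plus 1 h, RT | detection = bead flow cytometry, FITC channel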
Dyrk1A ADPGlo: rat Dyrk1A kinase inhibitors, primary screen, biochemical, single point, plate reader. ADP-Glo luminescence, NFATc1 peptide. inhibition, % at 12.5 µM. 0.43% of 310,000 active. AID 504441, 2011; in the data active = inhibition above about 50%;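 note: plate controls were vehicle with enzyme for no effect and no enzyme for full effect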
GSK3A inh: blockers of GSK3A enzyme activity – biochemical, luminescence, cell-free homogeneous, HTS, primary screen; GSK-3 alpha kinase, ADP-Glo luminescence, 60 min; Glycogen synthase kinase-3 alpha (Homo sapiens), P49840; inhibition, % at 10 µM; AID 2650, 2010; 0.1% of 320,000 active;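 active = more than half of replicates show inhibition above 20%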;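 note: GST-tagged GSK-3 alpha with peptide substrate and 25 µM ATP; 0% = DMSO neutral wells and 100% = GW8510 positive control wells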
Target sequence (P49840 whole entry, looked up): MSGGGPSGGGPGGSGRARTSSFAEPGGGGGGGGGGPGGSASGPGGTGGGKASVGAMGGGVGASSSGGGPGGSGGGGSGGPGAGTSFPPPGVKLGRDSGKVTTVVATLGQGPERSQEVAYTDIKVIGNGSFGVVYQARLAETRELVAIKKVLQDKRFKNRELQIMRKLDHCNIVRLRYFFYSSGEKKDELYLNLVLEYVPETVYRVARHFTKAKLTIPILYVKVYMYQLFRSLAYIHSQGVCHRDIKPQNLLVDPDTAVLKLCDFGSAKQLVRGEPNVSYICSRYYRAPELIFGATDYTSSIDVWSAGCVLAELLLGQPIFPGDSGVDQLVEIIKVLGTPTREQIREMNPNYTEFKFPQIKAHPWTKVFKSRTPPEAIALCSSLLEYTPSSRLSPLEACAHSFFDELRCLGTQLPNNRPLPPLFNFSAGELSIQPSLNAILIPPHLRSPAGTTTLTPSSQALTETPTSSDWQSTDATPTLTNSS
Rin1-Abl PPI inh: inhibitors of Rin1-Abl protein binding, primary screen, biochemical, TR-FRET; Tyrosine-protein kinase ABL1 (Homo sapiens) + Ras and Rab interactor 1 (Homo sapiens), …; AID 588664, 2011; 0.4% of 360,000 active; inhibition, % at 7.35 µM; in the data active = inhibition above about 5%, passing the limit was not always enough
Dyrk1A artifact: ADP-Glo luciferase interference without Dyrk1A, dose response, artefact control for Dyrk1A inhibitor project, biochemical, luminescence, cherry-pick, set 02; shares compounds with Dyrk1A ADPGlo; ADP-Glo luciferase artifact assay, no Dyrk1A; AC50, µM (titrated, usually from 12 µM), without a hit: at the highest dose activity change, negative = inhibition; 1,300 tested, under 10 active; AID 588348, 2011;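 active = fitted half-maximal dose AC50 no more than ten times the top valid tested dose, with luminescence dropping as dose rises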
The depositor's hits bear a star; . = not tested or not shown. Shown are actives, neighbours in structure and some others; about 0.99% of the full set was active somewhere.

SMILES	STK33 kinase inh	GSK3beta inhib	Arr AP2 block	Dyrk1A ADPGlo	GSK3A inh	Rin1-Abl PPI inh	Dyrk1A artifact
CCN(CC)c1ccc(/C=C2\C(=O)c3ccc(C(=O)O)cc3C2=O)cc1	61*	.	-4	61*	23	-5	5%
O=C(Nc1ccc(Cl)cc1)Nc1ccc2c(c1)N1CCN=C1S2	1	-1	-2	68*	-1	0	10%
Cc1nc(N)sc1-c1csc(Nc2ccccc2)n1	0	-2	19	52*	3	0	8%
O=C(Nc1ccc2ccccc2n1)c1ccccc1	1	0	1	51*	-2	0	8%
CN1CCCN(C(=O)C2CCC(C(=O)N3CCCN(C)CC3)CC2)CC1 (configuration not stated)	.	2	1	-7	.	0	.
COc1ccc2nc(-n3c(O)c(C4=c5ccccc5=NC4=O)[nH]c3=S)sc2c1	2	1	10	63*	5	1	8%
CCOc1ccc(C(=O)N(Cc2ccccc2)c2cccc(C)c2)cc1OC	-1	0	-3	-3	-6	-1	.
Cc1cc(C(=O)NNC(=O)c2ccc(Cl)c(S(N)(=O)=O)c2)c(C)o1	0	.	-1	.	-2	3	.
CS(=O)(=O)N1CCC(C(=O)Nc2cccc(Cl)c2Cl)CC1	-2	1	21	2	-1	-2	.
NC(=O)C1CCN(C(=O)c2ccc(NS(=O)(=O)/C=C/c3ccccc3)cc2)CC1	.	.	.	.	.	-4	.
CC1CCC(C(C)C)C2=C1C(C#N)(C#N)C(C#N)(C#N)C(c1ccccc1)N2 (configuration not stated)	12	-16	11	54*	34	-4	7%
COc1ccc(NC(=O)/C(C#N)=C\c2ccc(-c3cccc(C(=O)O)c3C)o2)cc1	6	0	-3	78*	-10	0	10%
CC12CCC(C(=O)Nc3nc4ccc(Br)cc4s3)(OC1=O)C2(C)C (configuration not stated)	0	0	4	82*	-1	3	7%
O=C(O)C(Cc1ccccc1[N+](=O)[O-])N1C(=O)c2ccccc2C1=O (configuration not stated)	.	.	45	-4	.	3	.
C/C(=C/c1oc2ccc(O)cc2c1[N+](=O)[O-])N(C)C	0	-3	9	52*	-1	-11	7%
COc1ccc(NC(=O)COC(=O)Cn2nnc3ccccc32)cc1	-1	-1	27	-7	-1	2	.
Cc1ccccc1/C=N/Nc1ncnc2nc[nH]c12	8	-36	11	63*	54*	-4	8%
COc1ccc(CCN(C)C(=O)c2cc(=O)c3ccccc3o2)cc1OC	-3	0	-8	0	-1	0	.
O=C(O)C(c1ccccc1)C(O)C1CCCC1 (configuration not stated)	.	.	-3	10	.	1	.
Cc1cccc(NC(=O)C2NC(=O)CC2c2ccccc2)c1C (configuration not stated)	-1	1	9	59*	.	-2	2%
O=C(NC1CCCCC1)C1CCCN(S(=O)(=O)c2ccc(F)cc2)C1 (configuration not stated)	-2	-5	24	3	-1	-1	.
COc1cc(CO)cc(Br)c1OCc1cccnc1	0	2	5	51*	1	4	9%
CCOC(=O)CSC1=NC(=O)/C(=C\c2ccc(OC(C)=O)cc2)S1	12	-13	15	86*	13	-3	9%
O=c1c(O[C@@H]2O[C@H](CO)[C@@H](O)[C@H](O)[C@H]2O)c(-c2ccc(O)c(O)c2)oc2cc(O)cc(O)c12	.	-47	.	.	.	.	.
COC(=O)c1oc2ccc(OC)cc2c1N	1	-7	0	70*	5	-3	11%
SMILES	STK33 kinase inh	GSK3beta inhib	Arr AP2 block	Dyrk1A ADPGlo	GSK3A inh	Rin1-Abl PPI inh	Dyrk1A artifact
CN1CCC(N(C)C(=O)/C(C#N)=C\c2ccc(OC(F)F)cc2)CC1	.	.	16	3	.	2	.
COc1ccc(/C=C(/C(=O)c2cccs2)N2C=CC=CC2=C(C#N)C#N)cc1	.	3	-1	64*	.	-4	8%
Cc1nn(C)c(Cl)c1/C=N/OC(=O)c1ccccc1	-1	2	-28	0	0	-2	.
O=C(O)CCC(=O)Nc1ccc(N2CCCCCC2)cc1	-1	4	8	53*	-3	-1	8%
Oc1ccc(-c2nc3ncccn3c2Nc2ccc3c(c2)OCO3)cc1	2	-1	11	60*	53*	-4	8%
Clc1c(Cl)c(Cl)c2n[nH]nc2c1Cl	4	1	-2	80*	6	-1	10%
Cc1ccc(-c2cc(O)cc3sc(=O)oc23)cc1C	0	0	-3	54*	.	-2	9%
COc1ccc(NC(=O)COC(=O)CCNC(=O)c2ccco2)cc1Cl	-1	.	-10	1	-3	1	.
Cc1ccccc1OCC(=O)OCC(=O)NCc1ccccc1	0	.	45	-5	-1	3	.
S=c1sc2ccccc2n1CCc1ccncc1	9	-20	-9	62*	35	0	10%
N#CC(C#N)=C1C=CC=CN1/C(=C\c1ccco1)C(=O)c1ccccc1	3	.	9	63*	1	-3	6%
COc1ccccc1N(C(=O)Cn1nnc(-c2ccc(C)o2)n1)C(C(=O)NC1CCCC1)c1ccncc1 (configuration not stated)	0	-2	32	-1	1	0	.
O=C(Nc1ccn(CCOC(=O)c2ccccc2)c(=O)n1)c1ccccc1	.	.	.	.	.	14	.
COc1ccc2c3c(cccc13)OC2=O	-1	0	20	-4	-1	0	.
COc1ccc(/C=C2\SC(N3CCCCC3)=NC2=O)cc1	2	3	5	67*	2	-2	12%
Cc1ccc2c(c1)C1C=CCC1C(C(=O)O)N2 (configuration not stated)	2	-4	.	.	3	.	.
O=C(NCC1CCCO1)c1cc2ccccc2nc1Cl (configuration not stated)	-1	0	23	2	2	2	.
O=C(CN(c1ccccc1Cl)S(=O)(=O)c1ccccc1)NCc1ccccc1	.	1	-12	8	.	0	.
Cc1c(C(=O)N2CCCCC2)oc2ccccc12	0	.	-20	.	-3	3	.
CCN1C(=O)/C(=C2/Sc3ccccc3N2CC)S/C1=N\c1ncn[nH]1	9	-1	20	61*	11	-10	9%
